In publication PMC9055346 (RSC Advances, 2020):
Values joined by “and” are separate entries in the source; they are usually repeats but may differ in a detail not shown here. Equal entries are not always repeated.

Columns and labels:
[1] = molecular target: AChE from electric eel (EeAChE) (Electrophorus electricus, UniProt O42275); test: In vitro AChE inhibition, modified Ellman's method; assay type: biochemical; conditions: for IC50: EeAChE IC50 ± SEM, mean of three independent experiments; for AChE inhibitory activity (in words): up to 10 mM; for inhibition at 156 µM / inhibition at 312 µM / inhibition at 625 µM / inhibition at 1250 µM / inhibition at 2500 µM / inhibition at 5000 µM / inhibition at 10000 µM: read-out: % of AChE inhibition
[2] = Antioxidant assay, ORAC-FL method; conditions: compound and Trolox at 8 μM, 37 °C, three independent experiments
Method in brief: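 ORAC-FL in 75 mM phosphate buffer, 200 μL total: test compound, Trolox (both 8 μM) or buffer blank with 150 nM fluorescein solution, kept dark at 37 °C for 30 min. Then 12 mM AAPH solution is added and fluorescence (ex 485/em 535 nm) read every 1 min for 15 min. Net AUC vs blank is expressed as Trolox equivalents (Trolox = 1). Triplicates; three independent experiments, mean ± SEM.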

[3] = Metal chelation study by UV spectrophotometer; assay type: physicochemical; conditions: for chelation of Al^3+ (in words): UV spectra 200 to 600 nm
Method in brief: (§1)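 UV spectra from 200 to 600 nm at 37 °C. Test compound and metal salt (FeCl3, CuCl2, ZnSO4·H2O or AlCl3·6H2O) are combined at 100 μM each and incubated at 37 °C for 30 min. Compound-alone spectra use water in place of metal. Read-outs are % change in absorbance, (+) for decrease and (−) for increase, plus band shift.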

[4] = Metal chelation study by UV spectrophotometer; assay type: physicochemical; conditions: for chelation of Fe^3+ (in words): UV spectra 200 to 600 nm
Method in brief: as §1

[5] = Metal chelation study, selectivity towards essential metals; assay type: physicochemical; conditions: UV spectra
Method in brief: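 KCl, NaCl, CaSO4 or […] solutions are mixed with test compound at 100 μM each ligand and metal, incubated at 37 °C for 30 min, and scanned by UV from 200 to 600 nm, with compound-alone spectra taken in water. For the affinity check, Fe3+, Zn2+, Cu2+, Ca2+, Mg2+, Na+ and K+ are mixed at equal concentrations with test compound at 100 μM.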

[6] = Affinity study of 5i towards Fe^3+ in metal pool; assay type: physicochemical; conditions: Zn^2+, Cu^2+, Ca^2+, Mg^2+, Na^+ and K^+ and 5i, 100 μM each
[7] = Stoichiometric study of Fe^3+–5i complex; assay type: physicochemical; conditions: Fe^3+ 0–100 μM, 5i 100 μM; at 239 nm and 327 nm as printed
Method in brief: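 UV titration at 37 °C: 100 μM test compound in a cuvette receives 20 μL aliquots of 1 mM FeCl3, raising Fe3+ in 10 μM steps to a final 10–100 μM. Spectra are recorded after each addition. A Job's plot is built from band absorbances, and the mole fraction is obtained by extrapolation.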

Sequence of AChE from electric eel (EeAChE) (O42275 24-633): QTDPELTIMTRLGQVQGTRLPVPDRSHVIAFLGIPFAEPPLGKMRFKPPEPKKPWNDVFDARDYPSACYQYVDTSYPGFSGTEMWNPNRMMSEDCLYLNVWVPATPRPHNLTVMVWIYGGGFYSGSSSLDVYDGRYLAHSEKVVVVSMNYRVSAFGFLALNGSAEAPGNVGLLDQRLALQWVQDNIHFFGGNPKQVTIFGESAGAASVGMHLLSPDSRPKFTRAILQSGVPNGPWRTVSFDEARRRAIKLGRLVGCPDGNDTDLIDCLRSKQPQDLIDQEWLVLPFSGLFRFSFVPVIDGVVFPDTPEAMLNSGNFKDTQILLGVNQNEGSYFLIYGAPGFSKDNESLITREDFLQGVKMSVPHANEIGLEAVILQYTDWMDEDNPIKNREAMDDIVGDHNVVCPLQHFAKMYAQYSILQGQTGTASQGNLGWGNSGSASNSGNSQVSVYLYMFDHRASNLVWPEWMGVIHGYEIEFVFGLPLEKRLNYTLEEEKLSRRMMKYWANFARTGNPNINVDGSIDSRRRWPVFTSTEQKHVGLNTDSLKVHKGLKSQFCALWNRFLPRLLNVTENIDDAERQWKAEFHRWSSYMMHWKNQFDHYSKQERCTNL

SMILES | IC50 [1] [mM] | ORAC index ± SEM [2] | inhibition at 156 µM [1] [%] | inhibition at 312 µM [1] [%] | inhibition at 625 µM [1] [%] | inhibition at 1250 µM [1] [%] | inhibition at 2500 µM [1] [%] | inhibition at 5000 µM [1] [%] | inhibition at 10000 µM [1] [%] | further results
Cc1ncc(COCc2cn(Cc3ccccc3)nn2)c(CO)c1O [Compound 5a, 5-(((1-Benzyl-1H-1,2,3-triazol-4-yl)methoxy)methyl)-4-(hydroxymethyl)-2-methylpyridin-3-ol] | > 10 | 1.0564 Trolox equivalents |  |  |  |  |  |  |  | AChE inhibitory activity (in words) [1]: inactive
Cc1ccc(Cn2cc(COCc3cnc(C)c(O)c3CO)nn2)cc1 [Compound 5b, 4-(Hydroxymethyl)-2-methyl-5-(((1-(4-methylbenzyl)-1H-1,2,3-triazol-4-yl)methoxy)methyl)pyridin-3-ol] | 3.38 | 1.8428 Trolox equivalents |  |  |  |  |  |  |  | 
Cc1cccc(Cn2cc(COCc3cnc(C)c(O)c3CO)nn2)c1 [Compound 5c, 4-(Hydroxymethyl)-2-methyl-5-(((1-(3-methylbenzyl)-1H-1,2,3-triazol-4-yl)methoxy)methyl)pyridin-3-ol] | 1.38 | 2.0164 Trolox equivalents | 22.5 | 26.9 | 39.1 | 53.8 | 64.1 | 73.4 | 81.9 | chelation of Al^3+ (in words) [3]: chelated; chelation of Fe^3+ (in words) [4]: chelated
Cc1ccccc1Cn1cc(COCc2cnc(C)c(O)c2CO)nn1 [Compound 5d, 4-(Hydroxymethyl)-2-methyl-5-(((1-(2-methylbenzyl)-1H-1,2,3-triazol-4-yl)methoxy)methyl)pyridin-3-ol] | 0.907 | 1.9723 Trolox equivalents | 33.5 | 36.4 | 51.1 | 58.6 | 69.6 | 81.3 | 86 | 
COc1cccc(Cn2cc(COCc3cnc(C)c(O)c3CO)nn2)c1 [Compound 5e, 4-(Hydroxymethyl)-5-(((1-(3-methoxybenzyl)-1H-1,2,3-triazol-4-yl)methoxy)methyl)-2-methylpyridin-3-ol] | 4.57 | 1.8862 Trolox equivalents |  |  |  |  |  |  |  | 
COc1cc(Cn2cc(COCc3cnc(C)c(O)c3CO)nn2)cc(OC)c1 [Compound 5f, 5-(((1-(3,5-Dimethoxybenzyl)-1H-1,2,3-triazol-4-yl)methoxy)methyl)-4-(hydroxymethyl)-2-methylpyridin-3-ol] | 2.65 | 2.3425 Trolox equivalents |  |  |  |  |  |  |  | 
Cc1ncc(COCc2cn(Cc3ccc(F)cc3)nn2)c(CO)c1O [Compound 5g, 5-(((1-(4-Fluorobenzyl)-1H-1,2,3-triazol-4-yl)methoxy)methyl)-4-(hydroxymethyl)-2-methylpyridin-3-ol] | 6.47 | 1.4489 Trolox equivalents |  |  |  |  |  |  |  | 
Cc1ncc(COCc2cn(Cc3cccc(F)c3)nn2)c(CO)c1O [Compound 5h, 5-(((1-(3-Fluorobenzyl)-1H-1,2,3-triazol-4-yl)methoxy)methyl)-4-(hydroxymethyl)-2-methylpyridin-3-ol] | 1.54 | 2.1015 Trolox equivalents | 19 | 25.5 | 35.1 | 56.4 | 60.5 | 66.6 | 69 | 
Cc1ncc(COCc2cn(Cc3cc(F)cc(F)c3)nn2)c(CO)c1O [Compound 5i, 5-(((1-(3,5-Difluorobenzyl)-1H-1,2,3-triazol-4-yl)methoxy)methyl)-4-(hydroxymethyl)-2-methylpyridin-3-ol] | 1.56 | 1.21 ± 0.28 Trolox equivalents and 1.2138 Trolox equivalents | 15 | 26.6 | 35.4 | 43 | 61.4 | 66.8 | 77.9 | chelation of Al^3+ (in words) [3]: chelated; increase in absorbance with Al^3+ ([3]; at 292 nm): 104%; bathochromic shift with Al^3+ ([3]; band at 292 nm): 4 nm; chelation of Fe^3+ (in words) [4]: chelated; bathochromic shift with Fe^3+ ([4]; band at 292 nm): about 3 nm; chelation of Ca^2+, Mg^2+, Na^+ and K^+ (in words) [5]: did not chelate these metal ions at all; affinity towards Fe^3+ in the metal pool (in words) [6]: showed affinity towards Fe^3+ in the metal pool; mole fraction from Job's plot [7]: 0.5
Cc1ncc(COCc2cn(Cc3ccc(Cl)cc3)nn2)c(CO)c1O [Compound 5j, 5-(((1-(4-Chlorobenzyl)-1H-1,2,3-triazol-4-yl)methoxy)methyl)-4-(hydroxymethyl)-2-methylpyridin-3-ol] | 2.72 | 1.9697 Trolox equivalents |  |  |  |  |  |  |  | 
Cc1ncc(COCc2cn(Cc3cccc(Cl)c3)nn2)c(CO)c1O [Compound 5k, 5-(((1-(3-Chlorobenzyl)-1H-1,2,3-triazol-4-yl)methoxy)methyl)-4-(hydroxymethyl)-2-methylpyridin-3-ol] | 2.71 | 0.8358 Trolox equivalents |  |  |  |  |  |  |  | 
Cc1ncc(COCc2cn(Cc3ccc(Cl)c(Cl)c3)nn2)c(CO)c1O [Compound 5l, 5-(((1-(3,4-Dichlorobenzyl)-1H-1,2,3-triazol-4-yl)methoxy)methyl)-4-(hydroxymethyl)-2-methylpyridin-3-ol] | 3.38 | 1.9421 Trolox equivalents |  |  |  |  |  |  |  | 
Cc1ncc(COCc2cn(Cc3ccc(Br)cc3)nn2)c(CO)c1O [Compound 5m, 5-(((1-(4-Bromobenzyl)-1H-1,2,3-triazol-4-yl)methoxy)methyl)-4-(hydroxymethyl)-2-methylpyridin-3-ol] | 3.14 | 1.215 Trolox equivalents |  |  |  |  |  |  |  | 
Cc1ncc(COCc2cn(Cc3cccc(Br)c3)nn2)c(CO)c1O [Compound 5n, 5-(((1-(3-Bromobenzyl)-1H-1,2,3-triazol-4-yl)methoxy)methyl)-4-(hydroxymethyl)-2-methylpyridin-3-ol] | 1.08 | 2.2079 Trolox equivalents | 14.7 | 25.8 | 42 | 57.4 | 70.2 | 75.9 | 86.3 | 
Cc1ncc(COCc2cn(Cc3ccc(C(F)(F)F)cc3)nn2)c(CO)c1O [Compound 5o, 4-(Hydroxymethyl)-2-methyl-5-(((1-(4-(trifluoromethyl)benzyl)-1H-1,2,3-triazol-4-yl)methoxy)methyl)pyridin-3-ol] | 6.52 | 2.0758 Trolox equivalents |  |  |  |  |  |  |  | 
Cc1ncc(COCc2cn(Cc3cccc(C(F)(F)F)c3)nn2)c(CO)c1O [Compound 5p, 4-(Hydroxymethyl)-2-methyl-5-(((1-(3-(trifluoromethyl)benzyl)-1H-1,2,3-triazol-4-yl)methoxy)methyl)pyridin-3-ol] | 3.65 | 0.8718 Trolox equivalents |  |  |  |  |  |  |  | 
Cc1ncc(COCc2cn(Cc3ccccc3C(F)(F)F)nn2)c(CO)c1O [Compound 5q, 4-(Hydroxymethyl)-2-methyl-5-(((1-(2-(trifluoromethyl)benzyl)-1H-1,2,3-triazol-4-yl)methoxy)methyl)pyridin-3-ol] | 1.13 | 0.7168 Trolox equivalents | 22.5 | 26.9 | 39.1 | 53.8 | 64.1 | 73.4 | 81.9 | chelation of Al^3+ (in words) [3]: chelated; chelation of Fe^3+ (in words) [4]: chelated
Cc1ncc(CO)c(CO)c1O [Pyridoxine, reference compound] |  | 0.5249 Trolox equivalents |  |  |  |  |  |  |  | AChE inhibitory activity (in words) [1]: not an AChE inhibitor; AChE inhibitory activity (in words) ([1]; listed as pyridoxine): inactive
Cc1c(C)c2c(c(C)c1O)CCC(C)(C(=O)O)O2 (stereo not drawn) [Trolox, reference compound] |  | 1 Trolox equivalents |  |  |  |  |  |  |  | 
